# The sample as a whole holds a higher share of hits than the screen did.
# H69AR inhibit: blocks growth of human H69AR lung tumor cells. H69AR lung tumor viability, ATP luminescence, 72 h; stronger effect = lower value. viability, % at 10 µM. 6% of 85,000 active;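 active means viability at or below 40%; inactive means viability above 40%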;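 further: multidrug resistant small cell line overexpressing MRP-1 efflux transporter; 100% = mean luminescence of untreated control wells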
# HCT116 PTEN-null: growth suppressors of cells with PTEN tumor suppressor deletion. 1.2% of 140,000 active. viability, % at 10 µM. AID 827. HCT116 PTEN-null viability, CellTiter-Glo, 60 h; stronger effect = lower value;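 active means viability at or below a set limit, 4 SD under the median of all tested compounds, cut at about 3.7% in these data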;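 further: PTEN knockout HCT116 line with beta catenin targeted HCT116 as companion control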
# HCT116 bCat-KO: beta-catenin-lacking colon tumor cell growth suppression; viability, % at 10 µM; HCT116 beta-catenin knockout viability, CellTiter-Glo, 60 h; stronger effect = lower value; AID 818; 1.5% of 140,000 active;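 active means viability at or under a set limit, the compound median less 4 SD, cut at about 6% in these data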;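 further: 0% = Hyamine 1622 control at 20 µM and 100% = untreated cell control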
# Lung fibro prol: blocks proliferation of human lung fibroblasts; 1.1% of 85,000 active; AID 719; LL 47 human lung fibroblast viability, ATP luminescence; stronger effect = lower value; viability, % at 10 µM;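 active means viability at or below 50% in the single dose screen; inactive means viability above 50%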;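 further: compound exposure lasted 72 h before the ATP readout; 100% = median luminescence of untreated cell-only wells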
#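 Benchmarks: Cell-only wells, no compound | Test system: LL 47 human lung fibroblasts, passage 12 or lower | Input: 1,150 cells/well | Measured by: CellTiter-Glo luminescence measuring cellular ATP | Medium: IMEM, 15% FBS supplement | Schedule: Overnight attachment after seeding, then 72 h compound exposure at 37 °C | Doses: Compound addition at 0.1% DMSO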
# HUVEC prolif 384: human endothelial cell proliferation inhibition | HUVEC proliferation, CellTiter-Glo luminescence, 72 h; stronger effect = lower value | viability, % at 10 µM (by protocol) | 1.1% of 86,000 active | AID 648;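 active means viability at or below 30%; inactive means viability above 30%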;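 further: 100% = median luminescence of DMSO-only cell control wells on each plate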
# Active calls of the source: *; / = not tested or not shown.
SMILES,H69AR inhibit,HCT116 PTEN-null,HCT116 bCat-KO,Lung fibro prol,HUVEC prolif 384
Cc1cc2nc(-c3ccc(SCC(=O)N4CCOCC4)nc3)[nH]c2cc1C,28.2*,32.0,36.2,91.4,44.9
COc1ccc(C(=O)/C=C(\C)Nc2ccc(NC(C)=O)cc2)cc1,/,88.7,103.6,/,/
Cc1cccc(NC(=O)C(=O)NCCCc2ccccc2)c1,/,102.0,92.7,/,/
O=C(c1c(F)c(F)c(F)c(F)c1F)N1CCN(c2cccc(C(F)(F)F)c2)CC1,28.9*,18.1,13.0,67.1,35.9
CCOC(=O)C(C)(C)N(Cc1ccc(Cl)cc1)S(=O)(=O)c1ccc(Cl)c([N+](=O)[O-])c1,/,1.6*,1.1*,/,/
Clc1ncnc2scc(C3COc4ccccc4O3)c12 (stereo not drawn),7.0*,88.9,100.2,79.8,62.1
Cc1ccc(CNC(=O)CSc2c3c(nc4ccc(Cl)cc24)CCCC3)o1,15.3*,86.1,87.3,76.6,73.8
N/C(=N\OC(=O)Nc1ccc(Cl)cc1)c1ncc(C(F)(F)F)cc1Cl,31.7*,84.4,78.0,106.0,66.7
Cc1onc(-c2ccccc2)c1C(=O)N/N=C/c1cccc(O)c1,/,83.5,94.0,/,/
CCN(Cc1cc2cc(OC)ccc2[nH]c1=O)C(=O)c1ccncc1,88.4,96.7,105.4,96.4,84.7
CCn1nnnc1-c1ccc(OC)c(S(=O)(=O)NCCc2ccccc2)c1,89.8,90.7,90.8,97.7,104.2
O=Cc1c(Sc2ccccc2)nc2ccccn2c1=O,2.6*,60.1,46.1,64.3,69.0
O=C(CC1Nc2ccccc2NC1=O)Nc1cc(Cl)cc(Cl)c1 (stereo not drawn),44.3,3.6*,1.9*,100.9,75.0
Cc1nn(-c2nc3ccccc3s2)c(N)c1-c1ccccc1,87.9,95.5,90.9,98.5,110.1
COc1cccc(NC(=O)CCc2nc(-c3ccccc3F)no2)c1,89.3,109.5,103.6,99.8,82.2
COC(=O)c1ccc(COc2ccccc2/C=N/NS(=O)(=O)c2ccccc2)cc1,/,14.4,11.9,/,/
O=C(Nc1ccc2nc(-c3cccnc3)[nH]c2c1)c1ccccc1F,34.1*,112.1,98.9,109.3,93.7
Cc1ccccc1OCc1nc2ccccc2c(=O)n1/N=C/c1cn[nH]c1-c1ccccc1,/,30.8,33.7,/,/
CCC(C)(C)n1nnnc1CN1CCN(C(c2ccccc2)c2ccccc2)CC1,56.0,68.5,66.3,96.6,89.7
Cc1cc(C)c2c(n1)nn1c(N3CCN(c4ccccc4C)CC3)cc(C)nc21,36.9*,/,/,92.4,65.9
Cc1ccc(C)c(N2CCN(CCCNC(=O)Cn3cc4c(n3)CCC(C)C4)CC2)c1 (stereo not drawn),45.5,8.6,9.9,73.2,15.4*
CCOC(=O)c1cccnc1NC(=O)c1ccccc1,/,104.9,103.8,/,/
Cc1cccc(C(=O)O/N=C(\N)Cc2ccc([N+](=O)[O-])cc2)c1,3.6*,77.1,71.4,90.8,58.9
CC1CCc2c(sc3ncn4c(SCC(=O)NCc5ccco5)nnc4c23)C1 (stereo not drawn),10.1*,72.3,61.9,101.9,88.1
COc1ccc(OC)c(C(C)NC(=O)c2ccco2)c1 (stereo not drawn),21.9*,58.3,53.8,99.5,84.8
SMILES,H69AR inhibit,HCT116 PTEN-null,HCT116 bCat-KO,Lung fibro prol,HUVEC prolif 384
CCN(CC)C(=S)SCC(=O)c1ccccc1,/,104.2,109.9,/,/
O=c1c2cc(N3CCOCC3)ccc2[nH]c(=S)n1CCCN1CCN(c2ccccc2F)CC1,/,84.9,83.5,/,/
Cc1ccc(OCCn2c(=O)cnc3ccccc32)cc1,19.0*,14.6,14.0,57.8,40.2
Nc1c(C(=O)NC2CCCCC2)c2nc3ccccc3nc2n1/N=C/c1ccco1,26.5*,/,/,75.9,49.8
CCOc1ccc(OCC)c(NC(=O)Nc2ccc3c(c2)N(C)C(=O)CS3)c1,44.7,20.8,21.9,96.9,60.2
O=c1[nH]c2cc3c(cc2cc1C(c1nnnn1Cc1ccccc1)N1CCCc2ccccc21)OCO3 (stereo not drawn),21.2*,86.1,90.4,80.3,53.1
O=C(CSc1nnc(-c2cccs2)n1-c1ccccc1)c1ccc2c(c1)OCCO2,16.8*,/,/,77.1,33.8
Cc1ccnc(SCCn2c(Br)nc3c2c(=O)n(C)c(=O)n3C)n1,93.6,/,/,99.5,99.8
CCc1ccc2[nH]c3nc(SCc4nnc(-c5ccc(C)cc5)o4)nnc3c2c1,9.4*,45.6,54.9,44.4*,35.8
CC(OC(=O)c1nn(C(C)C)c(=O)c2ccccc12)C(=O)Nc1ncc(Cl)cc1Cl (stereo not drawn),/,98.3,105.0,/,/
CCOC(=O)c1c(NC(=O)CSc2nc3c(c(=O)n(C)c(=O)n3C)n2CC)sc(C)c1C,4.0*,/,/,88.5,52.7
COc1ccc(CCNC(=O)CC2SC(=NCCC(C)C)NC2=O)cc1OC (stereo not drawn),/,94.8,98.3,/,/
CC(C)OCCCn1c(=N)c(C(N)=S)cc2c(=O)n3ccccc3nc21,56.5,57.6,57.9,100.7,95.8
CC(=O)Nc1nnc(SCc2ccccc2F)s1,91.2,110.5,98.1,100.5,91.3
CCOC(=O)c1sc(NC(=O)c2c(C)noc2C)c(C(=O)OCC)c1C,37.5*,/,/,91.5,80.6
COc1ccc(OC)c(S(=O)(=O)N(C)CC(=O)N2CCN(c3ccc(F)cc3)CC2)c1,94.5,86.2,87.2,18.5*,100.7
O=C(Nc1cccc(Cl)c1)Nc1nnc(CC2=CCCCC2)s1,/,3.4*,8.0,/,/
O=C(N/N=C/c1cccs1)c1cc(-c2cccc3ccccc23)n[nH]1,/,24.4,29.6,/,/
O=C(CSCCN1C(=O)c2ccccc2C1=O)Nc1ccc2ccccc2c1,/,96.8,92.6,/,/
Cc1ccc(OCC(O)Cn2c(=N)n(CCN3CCCCC3)c3ccccc32)cc1 (stereo not drawn),/,2.9*,2.3*,/,/
OC1CCN(c2c3c(nc4cc(-c5cccc(F)c5)nn24)CCCC3)CC1,95.2,61.1,73.9,97.6,74.0
COc1cccc(-c2noc(N)c2C#N)c1,27.9*,96.0,91.4,97.0,99.5
CCOC(=O)c1cccc(NC(=O)CSc2nc3ccccc3c(=O)n2CCOC)c1,58.6,57.7,67.3,94.8,89.2
CCOC(=O)c1cnn(-c2nc3sc4c(c3c(=O)[nH]2)CCCC4)c1N,29.5*,/,/,45.1*,36.7
Cc1cc(OCc2ccc(C(=O)NN=C3CCCC3)cc2)ccc1Cl,/,81.9,81.3,/,/

# Screening results deposited in PubChem BioAssay by SRMLSC.
